Reference: ChEMBL document CHEMBL4265871, “Novel alkylated azoles as potent antifungals” (Eur J Med Chem, 2017)
Converted amounts (≈) assume the structure as drawn.

Experiments:
[1] = Selectivity index, ratio of EC50 for toxicity in human BEAS2B cells to MIC100 for antifungal activity against Candida albicans ATCC 10231; format: cell-based; conditions: BEAS-2B cells, read-out: Selectivity Index
How it was run: (§1)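 Selectivity index is the EC50 against the mammalian line (A549 or BEAS-2B) divided by the MIC against the given fungal strain.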

[2] = Selectivity index, ratio of EC50 for toxicity in human A549 cells to MIC50 for antifungal activity against Candida krusei ATCC 6258
[3] = Selectivity index, ratio of EC50 for toxicity in human A549 cells to MIC50 for antifungal activity against ITC and FLC-resistant Candida albicans ATCC MYA-90819; format: cell-based; conditions: read-out: Selectivity Index; how it was run: as §1
[4] = Selectivity index, ratio of EC50 for toxicity in human BEAS2B cells to MIC50 for antifungal activity against Candida glabrata ATCC 2001; format: cell-based; conditions: BEAS-2B cells, read-out: Selectivity Index; how it was run: as §1
[5] = tested on: Candida albicans; assay: Antifungal activity against Candida albicans ATCC 64124 incubated for 48 hrs by modified CLSI M27-A3 protocol based method; format: functional; conditions: ATCC 64124, 48 h
[6] = Selectivity index, ratio of EC50 for toxicity in human A549 cells to MIC100 for antifungal activity against Candida albicans ATCC 10231; format: cell-based; conditions: read-out: Selectivity Index; how it was run: as §1
[7] = Selectivity index, ratio of […] for toxicity in human BEAS2B cells to MIC50 for antifungal activity against Aspergillus terreus ATCC MYA-3633; format: cell-based; conditions: BEAS-2B cells, read-out: Selectivity Index
[8] = Selectivity index, ratio of […] for toxicity in human A549 cells to MIC50 for antifungal activity against Aspergillus terreus ATCC MYA-3633; format: cell-based; conditions: read-out: Selectivity Index
[9] = tested on: Candida albicans; assay: Antifungal activity against Candida albicans ATCC 10231 incubated for 48 hrs by modified CLSI M27-A3 protocol based method; format: functional; conditions: ATCC 10231, 48 h, read-out: MIC100
How it was run: (§2)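 For C. albicans ATCC 10231, C. krusei ATCC 6258 and C. parapsilosis ATCC 22019, MIC-0 was read, meaning complete growth inhibition. For azole controls, MIC-2 (50% growth inhibition) was reported instead. Caspofungin and voriconazole were tested here; other controls came from earlier work.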

[10] = Selectivity index, ratio of […] for toxicity in human BEAS2B cells to MIC50 for antifungal activity against Aspergillus flavus ATCC MYA-3631; format: cell-based; conditions: BEAS-2B cells, read-out: Selectivity Index
[11] = Selectivity index, ratio of EC50 for toxicity in human BEAS2B cells to MIC50 for antifungal activity against Candida albicans ATCC 64124; format: cell-based; conditions: BEAS-2B cells, read-out: Selectivity Index; how it was run: as §1
[12] = tested on: Aspergillus flavus; assay: Antifungal activity against Aspergillus flavus ATCC MYA-3631 incubated for 48 hrs by CLSI M38-A2 protocol based method; format: functional; conditions: ATCC MYA-3631, 48 h, read-out: MIC100
[13] = Selectivity index, ratio of […] for toxicity in human A549 cells to MIC50 for antifungal activity against Aspergillus nidulans ATCC 38163; format: cell-based; conditions: read-out: Selectivity Index
[14] = Selectivity index, ratio of EC50 for toxicity in human A549 cells to MIC50 for antifungal activity against ITC and FLC-resistant Candida albicans ATCC 1237; format: cell-based; conditions: read-out: Selectivity Index; how it was run: as §1
[15] = Toxicity in human BEAS2B cells assessed as reduction in cell viability incubated for 24 hrs by resazurin dye based assay; conditions: BEAS-2B cells
How it was run: (§3)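 Toxicity tested in the nucleated lines A549 and BEAS-2B to give EC50 values. Selectivity index is EC50 against the mammalian line divided by the MIC against a given fungal strain.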

[16] = tested on: Candida albicans; assay: Antifungal activity against ITC and FLC-resistant Candida albicans ATCC MYA-1003 incubated for 48 hrs by modified CLSI M27-A3 protocol based method; format: functional; conditions: ATCC MYA-1003, 48 h
How it was run: (§4)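 Because these Candida strains show trailing growth, MIC-2 was read, meaning 50% growth inhibition. Caspofungin and voriconazole were tested here; other controls came from earlier work.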

[17] = tested on: Candida albicans; assay: Antifungal activity against ITC and FLC-susceptible Candida albicans ATCC MYA-2310 incubated for 48 hrs by modified CLSI M27-A3 protocol based method; format: functional; conditions: ATCC MYA-2310, 48 h
[18] = tested on: Candida albicans; assay: Antifungal activity against ITC and FLC-susceptible Candida albicans ATCC MYA-2876 incubated for 48 hrs by modified CLSI M27-A3 protocol based method; format: functional; conditions: ATCC MYA-2876, 48 h; how it was run: as §4
[19] = Selectivity index, ratio of EC50 for toxicity in human BEAS2B cells to MIC50 for antifungal activity against ITC and FLC-resistant Candida albicans ATCC MYA-1003; format: cell-based; conditions: BEAS-2B cells, read-out: Selectivity Index; how it was run: as §1
[20] = tested on: Candida parapsilosis; assay: Antifungal activity against Candida parapsilosis ATCC 22019 incubated for 48 hrs by modified CLSI M27-A3 protocol based method; format: functional; conditions: Lodderomyces parapsilosis, ATCC 22019, 48 h; read-out: MIC100; how it was run: as §2
[21] = in vitro; conditions: mouse, mouse erythrocytes
[22] = Selectivity index, ratio of EC50 for toxicity in human BEAS2B cells to MIC for antifungal activity against Candida parapsilosis ATCC 22019; conditions: BEAS-2B cells
[23] = Selectivity index, ratio of EC50 for toxicity in human A549 cells to MIC50 for antifungal activity against ITC and FLC-resistant Candida albicans ATCC MYA-1003; format: cell-based; conditions: read-out: Selectivity Index; how it was run: as §1
[24] = Selectivity index, ratio of EC50 for toxicity in human A549 cells to MIC for antifungal activity against Candida parapsilosis ATCC 22019
[25] = Selectivity index, ratio of […] for toxicity in human A549 cells to MIC50 for antifungal activity against Aspergillus flavus ATCC MYA-3631; format: cell-based; conditions: read-out: Selectivity Index
[26] = Toxicity in human A549 cells assessed as reduction in cell viability incubated for 24 hrs by resazurin dye based assay; how it was run: as §3
[27] = Hemolytic activity in mouse erythrocytes assessed as hemolysis level at 15.6 ug/ml incubated for 1 hr at 37 degC; format: ADME, cell-based, Erythrocyte; conditions: read-out: Activity
How it was run: (§5)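 Mouse erythrocytes incubated 1 h at 37 °C with test agents over 1.95 to 125 µg/mL. Percent lysis is read for each concentration.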

[28] = Selectivity index, ratio of EC50 for toxicity in human A549 cells to MIC50 for antifungal activity against ITC and FLC-susceptible Candida albicans ATCC MYA-2876; format: cell-based; conditions: read-out: Selectivity Index; how it was run: as §1
[29] = Hemolytic activity in mouse erythrocytes assessed as hemolysis level at 125 ug/ml incubated for 1 hr at 37 degC; format: ADME, cell-based, Erythrocyte; conditions: read-out: Activity; how it was run: as §5
[30] = Selectivity index, ratio of EC50 for toxicity in human BEAS2B cells to MIC50 for antifungal activity against Candida krusei ATCC 6258; conditions: BEAS-2B cells
[31] = Selectivity index, ratio of EC50 for toxicity in human A549 cells to MIC50 for antifungal activity against ITC and FLC-susceptible Candida albicans ATCC MYA-2310; format: cell-based; conditions: read-out: Selectivity Index; how it was run: as §1
[32] = tested on: Aspergillus nidulans; assay: Antifungal activity against Aspergillus nidulans ATCC 38163 incubated for 48 hrs by CLSI M38-A2 protocol based method; format: functional; conditions: ATCC 38163, 48 h, read-out: MIC100
[33] = Hemolytic activity in mouse erythrocytes assessed as hemolysis level at 31.3 ug/ml incubated for 1 hr at 37 degC; format: ADME, cell-based, Erythrocyte; conditions: read-out: Activity; how it was run: as §5

SMILES	selectivity ratio [1]	selectivity ratio [2]	selectivity ratio [3]	selectivity ratio [4]	MIC50 [5] [µM]	selectivity ratio [6]	selectivity ratio [7]	selectivity ratio [8]	MIC [9] [µM]	selectivity ratio [10]	selectivity ratio [11]	MIC [12] [µM]	selectivity ratio [13]	selectivity ratio [14]	EC50 at 24 h [15] [µg/mL]	MIC50 [16] [µM]	MIC50 [17] [µM]	MIC50 [18] [µM]	selectivity ratio [19]	MIC [20] [µM]	other results
CCCCCCC(O)(Cn1cncn1)c1ccc(Cl)cc1 (configuration not stated)	16	19	10	1	102 (≈ 31.3 µg/mL)	19	2	2	6.3 (≈ 1.94 µg/mL)	1	1	> 102	10	10	> 31.3	6.3 (≈ 1.94 µg/mL)	102 (≈ 31.3 µg/mL)	25.3 (≈ 7.79 µg/mL)	16	> 102	hemolysis at 1 h, 62.5 ug/ml [21]: 83.9%; selectivity ratio [22]: 1; selectivity ratio [23]: 19; selectivity ratio [24]: 1; selectivity ratio [25]: 1; EC50 at 24 h [26]: 38 µg/mL (≈ 123 µM); hemolysis at 1 h, 15.6 ug/ml [27]: 0%; selectivity ratio [28]: 5; hemolysis at 1 h, 125 ug/ml [29]: 102%; selectivity ratio [30]: 16; selectivity ratio [31]: 1; MIC [32]: 12.7 µM (≈ 3.91 µg/mL); hemolysis at 1 h, 31.3 ug/ml [33]: 9.5%
CCCCCCC(O)(Cn1cncn1)c1ccc(Cl)cc1Cl (configuration not stated)	117	667	10	14	5.7 (≈ 1.95 µg/mL)	83	7	5	0.7 (≈ 0.24 µg/mL)	7	14	11.4 (≈ 3.9 µg/mL)	42	10	28 (≈ 81.8 µM)	2.8 (≈ 0.958 µg/mL)	5.7 (≈ 1.95 µg/mL)	2.8 (≈ 0.958 µg/mL)	29	< 0.09	hemolysis at 1 h, 62.5 ug/ml [21]: 98%; selectivity ratio [22]: 933; selectivity ratio [23]: 21; selectivity ratio [24]: 667; selectivity ratio [25]: 5; EC50 at 24 h [26]: 20 µg/mL (≈ 58.4 µM); hemolysis at 1 h, 15.6 ug/ml [27]: 105%; selectivity ratio [28]: 21; hemolysis at 1 h, 125 ug/ml [29]: 105%; selectivity ratio [30]: 933; selectivity ratio [31]: 10; MIC [32]: 1.4 µM (≈ 0.479 µg/mL); hemolysis at 1 h, 31.3 ug/ml [33]: 92%
CCCCCC(O)(Cn1cncn1)c1ccccc1Cl (configuration not stated)	4	32	65	32	> 106	4	2	2	26.5 (≈ 7.79 µg/mL)	1	1	> 106	32	32	> 31.3	26.5 (≈ 7.79 µg/mL)	3.3 (≈ 0.97 µg/mL)	3.3 (≈ 0.97 µg/mL)	4	0.41 (≈ 0.12 µg/mL)	hemolysis at 1 h, 62.5 ug/ml [21]: 0%; selectivity ratio [22]: 261; selectivity ratio [23]: 4; selectivity ratio [24]: 261; selectivity ratio [25]: 1; EC50 at 24 h [26]: > 31.3 µg/mL; hemolysis at 1 h, 15.6 ug/ml [27]: 0%; selectivity ratio [28]: 32; hemolysis at 1 h, 125 ug/ml [29]: 81%; selectivity ratio [30]: 32; selectivity ratio [31]: 32; MIC [32]: 3.3 µM (≈ 0.97 µg/mL); hemolysis at 1 h, 31.3 ug/ml [33]: 0%
CCCCC(O)(Cn1cncn1)c1ccc(F)cc1F (configuration not stated)	19	522	2	1	55.5 (≈ 15.6 µg/mL)	16	2	2	6.9 (≈ 1.94 µg/mL)	2	2	55.5 (≈ 15.6 µg/mL)	16	2	36 (≈ 128 µM)	13.9 (≈ 3.91 µg/mL)	112 (≈ 31.4 µg/mL)	27.7 (≈ 7.79 µg/mL)	9	< 0.11	hemolysis at 1 h, 62.5 ug/ml [21]: 0%; selectivity ratio [22]: 1200; selectivity ratio [23]: 8; selectivity ratio [24]: 1040; selectivity ratio [25]: 2; EC50 at 24 h [26]: > 31.3 µg/mL; hemolysis at 1 h, 15.6 ug/ml [27]: 0%; selectivity ratio [28]: 4; hemolysis at 1 h, 125 ug/ml [29]: 0%; selectivity ratio [30]: 600; selectivity ratio [31]: 1; MIC [32]: 6.9 µM (≈ 1.94 µg/mL); hemolysis at 1 h, 31.3 ug/ml [33]: 3.7%
